ChEMBL document CHEMBL4371071, “Muscarinic agonist, (±)-quinuclidin-3-yl-(4-fluorophenethyl)(phenyl)carbamate: High affinity, but low subtype selectivity for human M1 - M5 muscarinic acetylcholine receptors” (Bioorg Med Chem Lett, 2019)

Experiments:
[1] = target: T1, Muscarinic acetylcholine receptor M5 (Homo sapiens, UniProt P08912); assay: Displacement of [3H]NMS from human M5 AChR expressed in CHO cell membranes after 1 to 2 hrs by liquid scintillation spectrometry method
T1 sequence (P08912 whole entry): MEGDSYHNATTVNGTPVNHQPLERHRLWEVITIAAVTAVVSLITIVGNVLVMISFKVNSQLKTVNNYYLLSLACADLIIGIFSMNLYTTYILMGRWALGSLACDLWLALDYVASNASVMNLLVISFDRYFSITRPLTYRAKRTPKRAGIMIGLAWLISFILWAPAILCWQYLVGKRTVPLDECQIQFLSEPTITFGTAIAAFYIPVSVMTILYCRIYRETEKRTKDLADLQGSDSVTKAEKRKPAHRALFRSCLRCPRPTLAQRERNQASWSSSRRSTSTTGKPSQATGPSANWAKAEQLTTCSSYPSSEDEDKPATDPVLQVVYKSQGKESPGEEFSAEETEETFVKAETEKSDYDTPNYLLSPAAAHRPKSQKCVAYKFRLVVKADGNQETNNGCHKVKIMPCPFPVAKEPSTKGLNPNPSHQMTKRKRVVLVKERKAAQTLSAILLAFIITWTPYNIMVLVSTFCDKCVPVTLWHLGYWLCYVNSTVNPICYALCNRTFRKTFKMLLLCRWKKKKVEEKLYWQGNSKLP
Outline: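 CHO membranes expressing human M5 (10 µg protein/well) with 0.3 nM [3H]NMS and analog (1 nM–100 µM) in 50 mM Tris-HCl pH 7.4, 2 h at 25 °C. Filtered on GF/B, counted by scintillation. IC50 converted to Ki; three independent experiments in duplicate.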

[2] = target: T2, Muscarinic acetylcholine receptor M1 (Homo sapiens) (UniProt P11229); details: CHO, at 100 µM
T2 sequence (whole entry): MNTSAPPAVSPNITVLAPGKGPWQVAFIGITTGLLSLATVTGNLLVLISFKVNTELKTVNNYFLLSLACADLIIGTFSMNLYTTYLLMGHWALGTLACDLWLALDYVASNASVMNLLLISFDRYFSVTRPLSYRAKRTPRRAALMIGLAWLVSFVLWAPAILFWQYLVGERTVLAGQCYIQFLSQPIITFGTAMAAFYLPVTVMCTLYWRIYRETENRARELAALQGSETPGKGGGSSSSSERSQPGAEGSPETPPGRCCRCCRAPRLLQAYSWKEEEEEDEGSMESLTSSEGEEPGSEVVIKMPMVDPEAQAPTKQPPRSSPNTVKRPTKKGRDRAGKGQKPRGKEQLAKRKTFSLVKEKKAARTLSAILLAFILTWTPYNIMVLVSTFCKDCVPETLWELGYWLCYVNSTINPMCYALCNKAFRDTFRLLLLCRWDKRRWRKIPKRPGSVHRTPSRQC

Homo sapiens [3] = species on record: Homo sapiens; assay: Selectivity ratio of Ki for displacement of [3H]NMS from human M1 AChR expressed in CHO cell membranes to Ki for displacement of [3H]NMS from human M5 AChR expressed in CHO cell membranes
[4] = target: T3, Muscarinic acetylcholine receptor M3 (Homo sapiens, UniProt P20309); assay: Displacement of [3H]NMS from human M3 AChR expressed in CHO cell membranes after 1 to 2 hrs by liquid scintillation spectrometry method; format: cell-based
Target sequence in this assay (P20309 whole entry): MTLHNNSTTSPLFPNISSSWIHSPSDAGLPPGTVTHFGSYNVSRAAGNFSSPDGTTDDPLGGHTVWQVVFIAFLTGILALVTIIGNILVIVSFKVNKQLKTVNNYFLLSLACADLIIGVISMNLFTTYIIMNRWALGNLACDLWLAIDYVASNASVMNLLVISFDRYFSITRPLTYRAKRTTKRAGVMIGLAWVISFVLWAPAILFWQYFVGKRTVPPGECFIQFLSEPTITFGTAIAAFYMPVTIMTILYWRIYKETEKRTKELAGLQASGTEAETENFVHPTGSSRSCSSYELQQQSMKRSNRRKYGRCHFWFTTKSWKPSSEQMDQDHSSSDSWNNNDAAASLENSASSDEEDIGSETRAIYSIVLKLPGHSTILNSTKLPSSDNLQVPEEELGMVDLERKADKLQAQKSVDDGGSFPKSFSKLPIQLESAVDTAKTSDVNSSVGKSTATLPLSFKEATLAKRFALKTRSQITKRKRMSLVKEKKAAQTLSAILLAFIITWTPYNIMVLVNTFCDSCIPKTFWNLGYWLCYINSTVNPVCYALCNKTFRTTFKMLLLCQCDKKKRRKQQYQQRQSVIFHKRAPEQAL

[5] = target: T4, Muscarinic acetylcholine receptor M2 (Homo sapiens) (UniProt P08172); assay: Displacement of [3H]NMS from human M2 AChR expressed in CHO cell membranes at 100 uM after 1 to 2 hrs by liquid scintillation spectrometry method relative to control
T4 sequence (whole entry): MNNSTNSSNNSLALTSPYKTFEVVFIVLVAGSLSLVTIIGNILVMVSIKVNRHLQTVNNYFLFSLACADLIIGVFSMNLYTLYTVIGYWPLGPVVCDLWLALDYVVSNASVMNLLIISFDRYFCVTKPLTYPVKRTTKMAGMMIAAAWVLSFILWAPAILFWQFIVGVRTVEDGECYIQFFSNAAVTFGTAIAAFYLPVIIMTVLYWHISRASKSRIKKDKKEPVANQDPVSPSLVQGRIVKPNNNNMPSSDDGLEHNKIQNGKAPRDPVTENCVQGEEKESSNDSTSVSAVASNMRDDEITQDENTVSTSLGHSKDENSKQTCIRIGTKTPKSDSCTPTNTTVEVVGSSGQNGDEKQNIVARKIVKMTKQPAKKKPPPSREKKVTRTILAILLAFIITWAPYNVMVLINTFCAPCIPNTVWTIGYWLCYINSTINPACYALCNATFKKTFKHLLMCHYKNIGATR
Outline: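 CHO membranes expressing the human subtype (20 µg protein/well) with 0.3 nM [3H]NMS and analog (1 nM–100 µM) in 50 mM Tris-HCl pH 7.4, 2 h at 25 °C. Filtered on GF/B, washed, counted by scintillation. IC50 taken from curves to give Ki; three independent experiments in duplicate.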

[6] = target: T5, Muscarinic acetylcholine receptor M5 (Homo sapiens) (UniProt P08912); assay: Displacement of [3H]NMS from human M5 AChR expressed in CHO cell membranes at 100 uM after 1 to 2 hrs by liquid scintillation spectrometry method relative to control
T5 sequence (whole entry): T1 sequence (P08912 whole entry)
Outline: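 CHO membranes expressing human M5 (10 µg protein/well) with 0.3 nM [3H]NMS and analog (1 nM–100 µM) in 50 mM Tris-HCl pH 7.4, 2 h at 25 °C. […] Filtered on GF/B, counted by scintillation. IC50 converted to Ki; three independent experiments in duplicate.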

Homo sapiens [7] = species on record: Homo sapiens; assay: Selectivity ratio of Ki for displacement of [3H]NMS from human M2 AChR expressed in CHO cell membranes to Ki for displacement of [3H]NMS from human M3 AChR expressed in CHO cell membranes
[8] = target: T3, Muscarinic acetylcholine receptor M3; details: CHO, at 100 µM
Target sequence in this assay (P20309 whole entry, looked up): as the sequence (P20309 whole entry) above

[9] = target: T6, Muscarinic acetylcholine receptor M1 (Homo sapiens, UniProt P11229); assay: Displacement of [3H]NMS from human M1 AChR expressed in CHO cell membranes after 1 to 2 hrs by liquid scintillation spectrometry method; format: cell-based
T6 sequence (P11229 whole entry): T2 sequence (whole entry)

[10] = target: T7, Muscarinic acetylcholine receptor M2 (Homo sapiens, UniProt P08172); assay: Displacement of [3H]NMS from human M2 AChR expressed in CHO cell membranes after 1 to 2 hrs by liquid scintillation spectrometry method
T7 sequence (P08172 whole entry): T4 sequence (whole entry)
Outline: (§1)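 CHO membranes expressing the human subtype (20 µg protein/well) with 0.3 nM [3H]NMS and analog (1 nM–100 µM) in 50 mM Tris-HCl pH 7.4, 2 h at 25 °C. […] Filtered on GF/B, washed, counted by scintillation. IC50 taken from curves to give Ki; three independent experiments in duplicate.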

[11] = target: T8, Muscarinic acetylcholine receptor M4 (Homo sapiens) (UniProt P08173); assay: Displacement of [3H]NMS from human M4 AChR expressed in CHO cell membranes at 100 uM after 1 to 2 hrs by liquid scintillation spectrometry method relative to control; outline: as §1
T8 sequence (whole entry): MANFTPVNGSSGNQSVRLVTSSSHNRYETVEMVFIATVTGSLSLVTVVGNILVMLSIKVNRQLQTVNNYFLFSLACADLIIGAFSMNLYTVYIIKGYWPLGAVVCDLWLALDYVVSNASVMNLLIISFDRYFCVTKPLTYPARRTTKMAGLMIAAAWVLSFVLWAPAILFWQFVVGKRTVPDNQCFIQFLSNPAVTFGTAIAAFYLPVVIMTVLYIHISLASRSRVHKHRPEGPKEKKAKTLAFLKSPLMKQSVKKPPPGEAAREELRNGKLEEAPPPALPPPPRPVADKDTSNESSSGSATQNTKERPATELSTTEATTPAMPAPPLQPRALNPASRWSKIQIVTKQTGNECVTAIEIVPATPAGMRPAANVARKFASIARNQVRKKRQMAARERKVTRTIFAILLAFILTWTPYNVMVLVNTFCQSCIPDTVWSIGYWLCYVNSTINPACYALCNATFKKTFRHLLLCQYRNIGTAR

[12] = target: T9, Muscarinic acetylcholine receptor M4 (Homo sapiens, UniProt P08173); assay: Displacement of [3H]NMS from human M4 AChR expressed in CHO cell membranes after 1 to 2 hrs by liquid scintillation spectrometry method
T9 sequence (P08173 whole entry): T8 sequence (whole entry)
Outline: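 Human M4-expressing CHO membranes (20 µg protein/well) incubated 2 h at 25 °C with 0.3 nM [3H]NMS and analog (1 nM–100 µM) in 50 mM Tris–HCl pH 7.4. […] Filtered, washed, counted by scintillation. IC50 taken from inhibition curves, Ki from three independent duplicate experiments (mean ± SEM).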

[13] = target: T10, Muscarinic acetylcholine receptor (Rattus norvegicus) (UniProt P08482+P08483+P08485+P08911+P10980); details: 10 uM
[14] = target: T10, Muscarinic acetylcholine receptor (Rattus norvegicus); details: 1 uM

SMILES | Ki [1] [nM] | Imax [2] [%] | Ratio Ki (Homo sapiens [3]) | Ki [4] [nM] | Imax [5] [%] | Imax [6] [%] | Ratio Ki (Homo sapiens [7]) | Imax [8] [%] | Ki [9] [nM] | Ki [10] [nM] | Imax [11] [%] | Ki [12] [nM] | inhibition [13] [%] | inhibition [14] [%]
O=C(OCc1ccc(Cl)c(Cl)c1)N(c1ccccc1)C1CN2CCC1CC2 (centres undefined) | 60 | 100 | 0.9 | 70 | 97.5 | 98.6 | 3.3 | 95.8 | 60 | 220 |  |  |  | 
COc1ccc(CCN(C(=O)OC2CN3CCC2CC3)c2ccccc2)cc1 (racemic) | 10 | 100 | 1 | 8 | 99.7 | 100 | 17.1 | 99.9 | 10 | 130 | 99.9 | 25 |  | 
CN1[C@@H]2C[C@H](OC(=O)[C@H](CO)c3ccccc3)C[C@H]1[C@@H]1O[C@@H]12 |  |  |  |  |  |  |  |  |  |  |  |  | 59 | 51
Cc1ccc(COC(=O)N(c2ccccc2)C2CN3CCC2CC3)cc1F (centres undefined) | 30 | 100 | 1.2 | 20 | 99.7 | 97.4 | 1.3 | 99 | 40 | 30 |  |  |  | 
O=C(OCCCc1ccc(Cl)c(Cl)c1)N(c1ccccc1)C1CN2CCC1CC2 (centres undefined) | 130 | 100 | 1.3 | 60 | 99.9 | 99.4 | 4.7 | 100 | 170 | 300 |  |  |  | 
O=C(OCc1ccccc1)N(c1ccccc1)C1CN2CCC1CC2 (centres undefined) | 150 | 99.5 | 1.3 | 90 | 99.4 | 97.2 | 1.2 | 98.6 | 190 | 120 |  |  |  | 
O=C(OCc1ccc2c(c1)OCO2)N(c1ccccc1)C1CN2CCC1CC2 (centres undefined) | 40 | 100 | 0.8 | 19 | 99.4 | 99.7 | 1.7 | 99.9 | 30 | 30 |  |  |  | 
